Laboratory results from ChEMBL document CHEMBL1914430, “Synthesis of some new 1,3,5-trisubstituted pyrazolines bearing benzene sulfonamide as anticancer and anti-inflammatory agents” (Bioorg Med Chem Lett, 2011).
Activity calls are given as the source filed them. No cut-off for these calls is given here.

Columns and labels:
[1] = tested on: Rattus norvegicus; experiment: Antiinflammatory activity in Wistar rat assessed as inhibition of carrageenan-induced hind paw edema at 20 mg/kg, po administered 30 mins before carrageenan challenge measured after 3 hrs by plethysmometer; type: functional
Method in brief: (§1)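 Wistar rats of either sex, 150–175 g, fasted 16 h, n = 6 per group. Compound given orally at 20 mg/kg as a suspension in 1% CMC in water (10 mL/kg); controls got vehicle only. After 30 min, 0.1 mL of 1% carrageenan in saline was injected subplantar into the left hind paw. Paw volume was measured by plethysmometer at 0, 3 and 5 h. Inhibition = (1 − Vt/Vc) × 100, reported as mean ± SEM.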

[2] = tested on: Rattus norvegicus; experiment: Antiinflammatory activity in Wistar rat assessed as inhibition of carrageenan-induced hind paw edema at 20 mg/kg, po administered 30 mins before carrageenan challenge measured after 5 hrs by plethysmometer; type: functional; method in brief: as §1
[3] = tested on: Rattus norvegicus; experiment: Toxicity in Wistar rat assessed as appearance of ulcerogenic bleeding in stomach at 60 mg/kg, po; type: organism-based; set-up: dose 60 mg/kg, route oral; conditions: in vivo
Method in brief: (§2)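 Wistar rats, 160–220 g, fasted 24 h, six per group. Compound given orally at 60 mg/kg as a suspension in 1% w/v CMC (10 mL/kg); controls got vehicle only. Animals were killed under ether anaesthesia 6 h after treatment, and stomachs were opened along the greater curvature and examined for lesions and bleeding.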

[4] = target: Prostaglandin G/H synthase 1 (Bos taurus) (UniProt O62664); experiment: Inhibition of bovine COX1 assessed as PGE2 production preincubated for 10 mins by ELISA
Method in brief: (§3)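 In vitro inhibition of bovine COX-1 and COX-2 measured with a COX inhibitor screening kit, following the Gierse et al. method.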

[5] = tested on: Rattus norvegicus; experiment: Toxicity in Wistar rat assessed as appearance of ulcerogenic lesions in stomach at 60 mg/kg, po; type: organism-based; set-up: dose 60 mg/kg, route oral; conditions: in vivo; method in brief: as §2
[6] = target: Prostaglandin G/H synthase 2 (Bos taurus) (UniProt O62698); experiment: Inhibition of bovine COX2 assessed as PGE2 production preincubated for 10 mins by ELISA; method in brief: as §3
Prostaglandin G/H synthase 2 (Bos taurus), sequence (O62698 whole entry): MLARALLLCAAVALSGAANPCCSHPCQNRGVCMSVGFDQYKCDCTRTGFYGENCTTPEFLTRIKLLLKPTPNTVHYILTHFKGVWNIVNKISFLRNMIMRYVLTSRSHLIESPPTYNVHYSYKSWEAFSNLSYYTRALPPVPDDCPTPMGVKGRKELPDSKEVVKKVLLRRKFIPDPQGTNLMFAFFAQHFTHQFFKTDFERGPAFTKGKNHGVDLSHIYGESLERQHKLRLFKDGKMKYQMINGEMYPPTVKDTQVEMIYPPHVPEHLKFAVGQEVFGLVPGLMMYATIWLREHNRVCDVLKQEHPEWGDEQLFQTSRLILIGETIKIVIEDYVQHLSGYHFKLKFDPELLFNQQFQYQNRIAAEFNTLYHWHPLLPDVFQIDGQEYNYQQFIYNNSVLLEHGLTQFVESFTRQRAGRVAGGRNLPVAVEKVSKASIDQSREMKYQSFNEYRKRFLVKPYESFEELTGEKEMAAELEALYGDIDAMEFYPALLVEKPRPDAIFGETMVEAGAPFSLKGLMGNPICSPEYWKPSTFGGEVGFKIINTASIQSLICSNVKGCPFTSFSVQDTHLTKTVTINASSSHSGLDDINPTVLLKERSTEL

Prostaglandin G/H synthase 1 (Bos taurus), sequence (O62664 whole entry): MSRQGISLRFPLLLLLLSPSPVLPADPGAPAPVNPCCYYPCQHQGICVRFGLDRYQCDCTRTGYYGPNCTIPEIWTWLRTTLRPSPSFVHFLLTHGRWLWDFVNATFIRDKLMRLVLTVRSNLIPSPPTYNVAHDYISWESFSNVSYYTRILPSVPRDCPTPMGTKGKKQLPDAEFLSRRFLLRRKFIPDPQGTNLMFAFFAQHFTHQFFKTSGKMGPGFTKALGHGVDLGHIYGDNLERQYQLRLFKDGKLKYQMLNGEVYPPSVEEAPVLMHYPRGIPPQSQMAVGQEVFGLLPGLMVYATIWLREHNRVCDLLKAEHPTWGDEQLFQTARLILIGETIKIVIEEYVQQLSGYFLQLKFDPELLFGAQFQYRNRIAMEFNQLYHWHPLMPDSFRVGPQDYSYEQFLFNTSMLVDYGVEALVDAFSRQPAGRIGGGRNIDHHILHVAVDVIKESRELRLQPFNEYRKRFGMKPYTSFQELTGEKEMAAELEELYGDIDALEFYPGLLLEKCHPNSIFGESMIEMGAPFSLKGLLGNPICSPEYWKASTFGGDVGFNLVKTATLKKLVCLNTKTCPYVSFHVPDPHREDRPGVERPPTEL

## COc1cc(C)c(Cl)cc1C1=NN(c2ccc(S(N)(=O)=O)cc2)C(/C=C/c2ccccc2)C1 (stereo not drawn)
[1]
  inhibition in vivo at 20 mg/kg: 55.3%
[2]
  inhibition in vivo at 20 mg/kg: 52.4%

## COc1cc(C)c(Cl)cc1C1=NN(c2ccc(S(N)(=O)=O)cc2)C(c2ccc(N(C)C)cc2)C1 (stereo not drawn)
[1]
  inhibition in vivo at 20 mg/kg: 78.9%
[3]
  Activity: Non-toxic
[2]
  inhibition in vivo at 20 mg/kg: 95.2%
[4]
  inhibition: inactive
[5]
  Activity: Non-toxic
[6]
  inhibition: Active
